For data set [1], the system named is Leishmania amazonensis. Description: Antileishmanial activity against promastigote stage of Leishmania amazonensis WHOM/BR/75/JOSEFA after 72 hrs by hemocytometry. It is filed as functional, organism-based.
Data set [2] concerns Trypanosoma cruzi. Nature of the data set: Antitrypanosomal activity against epimastigote stage of Trypanosoma cruzi Y after 96 hrs by hemocytometry. It is filed as functional, organism-based. In a few lines: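 Log-phase parasites (promastigotes 3-day, Warren's medium + 10% FBS, 25°C; epimastigotes 4-day, LIT + 10% FBS, 28°C) seeded at 1 × 10^6 cells/mL with compound (0.1-100 µM; DMSO ≤1%). Promastigotes read at 72 h, epimastigotes at 96 h, by hemocytometer counting. IC50 by nonlinear regression.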

Data set [3] can be described thus: Selectivity ratio of CC50 for mouse J774A1 cells to IC50 for promastigote stage of Leishmania amazonensis WHOM/BR/75/JOSEFA. Particulars: read-out: Ratio CC50/IC50. It is filed as ADME, cell-based, J774.A1.
The nature of data set [4]: Selectivity ratio of CC50 for monkey LLC-MK2 cells to IC50 for epimastigote stage of epimastigote stage of Trypanosoma cruzi Y. It is filed as ADME, cell-based. Particulars: read-out: Ratio CC50/IC50.
Data set [5] deals with Trypanosoma cruzi. Description: Antitrypanosomal activity against trypomastigote stage of Trypanosoma cruzi Y infected in monkey LLC-MK2 cells after 96 hrs by Pizzi-Brener method. It is filed as functional, organism-based.
Data set [6] can be described thus: Selectivity ratio of CC50 to IC50 for promastigote stage of Leishmania amazonensis WHOM/BR/75/JOSEFA. More on the design: reference not given here.
The nature of data set [7]: Selectivity ratio of CC50 for monkey LLC-MK2 cells to IC50 for epimastigote stage of epimastigote stage of Trypanosoma cruzi Y.

Our source for the IC50, selectivity ratio and EC50 values is ChEMBL document CHEMBL3396970, “Synthesis and biological evaluation of novel 2,3-disubstituted quinoxaline derivatives as antileishmanial and antitrypanosomal agents” (Eur J Med Chem, 2015).

Molecules are shown by their SMILES.

As a reminder, the IC50 is the concentration needed to halve the response being measured. Consider `Cc1ccc(-c2nc3ccccc3nc2-c2ccccc2)cc1`, for which the IC50 in data set [1] was determined as 8.9 µM; in data set [2], 35.7 µM.
The like results for `COc1ccc(-c2nc3ccccc3nc2-c2ccccc2)cc1` were, in that order, 12.8 µM and 21.5 µM.
For the compound `c1ccc(-c2nc3ccccc3nc2-c2ccccc2)cc1`, the figures for the IC50 in data set [1] and in data set [2] were 21.1 µM and over 100 µM, respectively.
The term EC50 denotes the concentration giving half of the maximal effect. As for `CSC(=C[N+](=O)[O-])SC`, the figures for the IC50 in data set [1] and in data set [2] were 29.6 µM and 10.8 µM, respectively. Also, the selectivity ratio in data set [3] worked out at 6; in data set [4], 18.3; in data set [6], 6; in data set [7], 18.3. The compound also gave an EC50 in data set [5] of over 50 µM.
Take `COc1cccc(N/C(=C\[N+](=O)[O-])SC)c1`: the IC50 in data set [1] amounted to 27.9 µM; in data set [2], 32 µM.
For `CS/C(=C/[N+](=O)[O-])Nc1ccccc1` the same measures were 24.1 µM and 11.4 µM.
The like results for `COc1ccc(N/C(=C\[N+](=O)[O-])SC)cc1` were, in that order, 28.7 µM and 39 µM.
For `CS/C(=C/[N+](=O)[O-])Nc1ccc2c(c1)OCCO2` the same measures were 42.3 µM and 61.9 µM.
As for `CS/C(=C/[N+](=O)[O-])Nc1ccc(O)cc1`, the 50% inhibitory concentration (IC50) in data set [1] amounted to 41.5 µM; in data set [2], 67.3 µM.
The like results for `CS/C(=C/[N+](=O)[O-])Nc1ccc(Br)cc1` were, in that order, 33 µM and 20.4 µM.
Consider `CS/C(=C/[N+](=O)[O-])NC1CCCCC1`, for which the results for the IC50 in data set [1] and in data set [2] were 21.9 µM and 70.1 µM, respectively.
As to `CS/C(=C/[N+](=O)[O-])Nc1ccc(F)cc1`, the IC50 in data set [1] and in data set [2] was 19.7 µM in each case.
As for `CS/C(=C/[N+](=O)[O-])NCCCCO`, the IC50 in data set [1] was 73.6 µM; in data set [2] it was over 100 µM. For the same compound, the selectivity ratio in data set [3] and in data set [6] was 11.1 each time. Besides, in data set [5], the EC50 was over 50 µM.
For `CS/C(=C/[N+](=O)[O-])NCCCO`, the results for the IC50 in data set [1] and in data set [2] were over 100 µM and 90.1 µM, respectively. Besides, the selectivity ratio in data set [4] and in data set [7] was 9.6 each time. This compound had an EC50 in data set [5] of over 50 µM.
As to `CS/C(=C/[N+](=O)[O-])Nc1ccc(Cl)cc1`, the IC50 in data set [1] came out at 21.3 µM; in data set [2] it was 25.8 µM. Also, the selectivity ratio in data set [3] stood at 6.9; in data set [4], 7.3; in data set [6] it was 6.9; in data set [7], 7.3. This compound also came in with an EC50 in data set [5] of over 50 µM.
In the case of `COc1ccc2nc(Cl)c(SC)nc2c1`, the results for the IC50 in data set [1] and in data set [2] were 93.6 µM and 38.7 µM, respectively. The selectivity ratio in data set [3] is 9.8; in data set [4], 19.3; in data set [6] it was 9.8; in data set [7], 19.3. Also, in data set [5], the EC50 was over 50 µM.
In the case of `CSc1nc2ccccc2nc1Cl`, the values for the IC50 in data set [1] and in data set [2] were 74.1 µM and 52.9 µM, respectively. Also, the selectivity ratio in data set [3] was found to be 13.5; in data set [4], 8.1; in data set [6], 13.5; in data set [7], 8.1. The compound also showed an EC50 in data set [5] of over 50 µM.
Regarding `COc1ccc2nc(SC)c(Cl)nc2c1`, the IC50 in data set [1] and in data set [2] was over 100 µM each time. For the same compound, in data set [5], the EC50 was over 50 µM.
Turning to `CSc1nc2ccc(Br)cc2nc1Cl`, the IC50 in data set [1] is 57.9 µM; in data set [2] it was 47.8 µM. Further, the selectivity ratio was 7.4 in data set [3], 9.2 in data set [4], 7.4 in data set [6] and 9.2 in data set [7]. The concentration for a half-maximal effect (EC50) in data set [5] was over 50 µM.
Turning to `CSc1nc2ccc(Cl)cc2nc1Cl`, the figures for the concentration for half-maximal inhibition (IC50) in data set [1] and in data set [2] were 45.3 µM and 39.4 µM, respectively. For the same compound, the selectivity ratio in data set [3] was 22.1; in data set [4], 16.1; in data set [6] it was 22.1; in data set [7], 16.1. The EC50 in data set [5] is over 50 µM.
With `COc1ccc2nc(-c3ccccc3)c(SC)nc2c1`, the IC50 in data set [1] and in data set [2] was over 100 µM each time.
On to `CSc1nc2ccccc2nc1-c1ccccc1`, for which the IC50 in data set [1] and in data set [2] was over 100 µM each time.
In the case of `COc1ccc(-c2nc3cc(OC)ccc3nc2-c2ccccc2)cc1`, the values for the IC50 in data set [1] and in data set [2] were 40.5 µM and over 100 µM, respectively.
For the compound `Cc1ccc(-c2nc3cc(Cl)ccc3nc2-c2ccccc2)cc1`, the IC50 was determined as 24.3 µM in data set [1] and 36 µM in data set [2].
For `c1ccc(-c2nc3ccccc3nc2-c2ccc(OCCN3CCOCC3)cc2)cc1`, the IC50 came out at 6.2 µM in data set [1] and 40.3 µM in data set [2]. Also, the selectivity ratio was determined as 8.7 in data set [3], 4.6 in data set [4], 8.7 in data set [6] and 4.6 in data set [7]. The compound further displayed an EC50 in data set [5] of over 50 µM.
With `COc1ccc(-c2nc3ccc(Cl)cc3nc2-c2ccccc2)cc1`, the IC50 in data set [1] was 31.5 µM; in data set [2] it was 43.8 µM. Further, the selectivity ratio in data set [3] stood at 9.5; in data set [4], 6.5; in data set [6] it was 9.5; in data set [7], 6.5. In data set [5], the EC50 was over 50 µM.
Regarding `Clc1ccc2nc(-c3ccccc3)c(-c3ccccc3)nc2c1`, the figures for the half-inhibitory concentration (IC50) in data set [1] and in data set [2] were 28.1 µM and 42.7 µM, respectively. For the same compound, the selectivity ratio turned out to be 6.6 in data set [3], 6.1 in data set [4], 6.6 in data set [6] and 6.1 in data set [7]. Further, in data set [5], the EC50 is over 50 µM.
As to `COc1ccc2nc(NCCO)c(SC)nc2c1`, the IC50 was 82.9 µM in data set [1] and over 100 µM in data set [2]. The selectivity ratio in data set [3] and in data set [6] was 5 each time. In data set [5], the EC50 was over 50 µM.
With `CSc1nc2ccccc2nc1NCCO`, the figures for the IC50 in data set [1] and in data set [2] were 96.2 µM and over 100 µM, respectively. Moreover, the selectivity ratio in data set [3] and in data set [6] was 2.9 throughout. The EC50 in data set [5] was over 50 µM.
For `COc1ccc2nc(SC)c(NCCO)nc2c1`, the IC50 in data set [1] and in data set [2] was over 100 µM throughout. Further, the 50% effective concentration (EC50) in data set [5] is over 50 µM.
Take `COc1ccc2nc(SC)c(NC3CCCCC3)nc2c1`: the figures for the IC50 in data set [1] and in data set [2] were 21.5 µM and 41 µM, respectively. Besides, the selectivity ratio turned out to be 2.4 in data set [3] and 1.8 in data set [4]. Moreover, the EC50 in data set [5] is over 50 µM.
On to `CSc1nc2ccc(Br)cc2nc1NCCO`, for which the IC50 in data set [1] and in data set [2] was over 100 µM each time. Moreover, the EC50 in data set [5] is over 50 µM.
In the case of `CSc1nc2ccc(Cl)cc2nc1NC1CCCCC1`, the IC50 in data set [1] is over 100 µM; in data set [2] it was 52.3 µM. The selectivity ratio in data set [4] and in data set [7] was 4.8 in each case. The compound further came in with an EC50 in data set [5] of over 50 µM.
Turning to `CCCCNc1nc2cc(OC)ccc2nc1-c1ccccc1`, the IC50 is over 100 µM in data set [1] and 66.8 µM in data set [2]. Also, the selectivity ratio in data set [4] and in data set [7] was 12.5 throughout. Moreover, the EC50 in data set [5] was over 50 µM.
Take `COc1ccc2nc(-c3ccccc3)c(NCCO)nc2c1`: the figures for the half-inhibitory concentration (IC50) in data set [1] and in data set [2] were 72.8 µM and over 100 µM, respectively. The selectivity ratio in data set [3] and in data set [6] was 4.8 throughout. For the same compound, in data set [5], the EC50 was over 50 µM.
